Source: PubChem
An excerpt weighted towards active compounds, which were near 1.8% of everything screened.
APJ ag = agonists of human APJ apelin receptor; 330,000 tested, 0.11% active; CHO-K1 APJ PathHunter beta-arrestin, luminescence; 0% DMSO wells, 100% apelin; P35414; activation, % at 20 µM; AID 2520;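 active = activation more than six SD over the plate average, tested at 20 µM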
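Assay system: CHO-K1 APJ beta-arrestin complementation cell line / Compound: single test compound dose, 20 µM final, 1% DMSO / Times: overnight seeding, 90 min compound at 25 °C, 1 h detection / Technique: beta-gal luminescence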
EBI2 block = blocks human EBI2 receptor beta-arrestin signaling. P32249. EBI2 beta-arrestin recruitment, luminescence, 7a,25-OHC stimulated. inhibition, % at 5 µM. 360,000 tested, 0.81% active; in the data active = inhibition above about 38%;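 also: enzyme fragment complementation signal reports receptor beta-arrestin coupling in cells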
Target sequence (P32249 whole entry, looked up, the tested form may be a part): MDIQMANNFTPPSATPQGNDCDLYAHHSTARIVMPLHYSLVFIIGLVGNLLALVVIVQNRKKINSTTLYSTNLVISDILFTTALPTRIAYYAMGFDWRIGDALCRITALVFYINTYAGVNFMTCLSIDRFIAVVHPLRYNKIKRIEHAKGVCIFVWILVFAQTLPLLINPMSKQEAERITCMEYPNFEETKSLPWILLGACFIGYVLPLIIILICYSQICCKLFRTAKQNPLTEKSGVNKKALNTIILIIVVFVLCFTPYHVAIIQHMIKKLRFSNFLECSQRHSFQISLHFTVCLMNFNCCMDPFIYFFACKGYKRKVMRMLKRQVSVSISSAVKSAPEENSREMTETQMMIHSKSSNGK
APJ antag = blocks the human apelin receptor APJ; CHO-K1 APJ beta-arrestin complementation, luminescence; P35414; 330,000 tested, 0.32% active; inhibition, % at 20 µM;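 active = inhibition above about 40% at 20 µM, limit read from the data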;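 also: cells challenged with 10 nM apelin-13 agonist together with compound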
CCR6 antag = blocks CCL20-driven beta-arrestin recruitment at human CCR6 | P51684 | CHO-K1 CCR6 PathHunter beta-arrestin, luminescence, CCL20-stimulated | inhibition, % at 20 µM | 340,000 tested, 0.49% active;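 active = compounds whose inhibition of the agonist-driven luminescence signal at 20 µM reaches about 50%, limit read from the data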;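 also: cells stimulated with CCL20 at 14 nM final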
B2AR ag = human beta-2 adrenergic receptor agonism by FAP | response, % (test concentration not listed) | AID 504454 | Am2.2-beta2AR cells, FAP receptor internalization, flow cytometry | 340,000 tested, 0.43% active | P07550;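 active = response above a set limit, near 3 SD of response in nonfluorescent compounds, cut at about 42% in these data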
CXCR6 block = CXCR6 (human) receptor inhibition; O00574; CHO-K1 PathHunter CXCR6 beta-arrestin, luminescence; inhibition, % at 20 µM; 360,000 tested, 0.36% active; in the data active = inhibition above about 34%, passing the limit was not always enough;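 also: antagonist mode with CXCL16 agonist at 10 nM final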
A number is an active result; - = inactive; . = no result shown.

SMILES | APJ ag | EBI2 block | APJ antag | CCR6 antag | B2AR ag | CXCR6 block
COc1cccc(-c2cc3nc(C)c(C)c(N4CCN(C(=O)c5ccoc5)CC4)n3n2)c1 | . | - | . | . | . | -
COc1cccc(CNC(=O)[C@@H]2CCCN2C(=O)[C@H]2CCCCN2C(=O)c2cccc(Cl)c2)c1 | . | - | . | . | . | -
On1ccccc1=S | . | - | . | 83 | - | 75
Cc1ccccc1NC(=S)NC(=O)c1cc(-c2ccccc2)nc2ccccc12 | - | - | - | 55.6 | - | -
O=C(Nc1nnc(-c2cccs2)o1)c1cccc(C(F)(F)F)c1 | - | - | - | - | - | 44
Nc1cc(S(=O)(=O)N2CCOCC2)ccc1Oc1cccc(Br)c1 | - | - | - | - | - | -
COC(=O)CCS(=O)(=O)c1nc(-c2ccccc2)cc(C(F)(F)F)n1 | - | - | - | - | 97 | -
CC(C)(C)OC(=O)N1CCCC1C(=O)NCCc1ccccc1 (configuration not stated) | - | - | - | - | 54.6 | -
COc1ccc(CN2C(=O)CSCC2(C)C(=O)NCc2ccccc2)cc1 (configuration not stated) | . | - | . | . | . | .
Cc1cc(NCc2ccccn2)n2c(nc3ccccc32)c1C#N | . | - | . | - | - | -
COc1ccc(C(C[N+](=O)[O-])C2(c3ccc(OC)c(OC)c3)C(=O)c3ccccc3C2=O)cc1 (configuration not stated) | . | - | . | 59.1 | 50.6 | -
Oc1ccccc1-c1nc(NCc2ccco2)c2ccccc2n1 | - | - | - | - | - | -
CCCCOCCCNC(=O)C[C@@H]1C[C@@]2(C(=O)OCC)CCCC=C2N(Cc2ccc(Cl)cc2Cl)C1=O | . | - | . | . | . | -
O=C(NCc1ccccc1Cl)c1ccc2sc([C@@H]3O[C@H](CO)[C@H](O)[C@H](O)[C@H]3O)nc2c1 | . | - | . | . | . | -
Cn1c(=O)c(C(=O)NNC(=O)c2cccc(Cl)c2)c(O)c2ccccc21 | - | - | - | - | 76.8 | -
COc1ccc(OC)c(C2C3CN(C(C)C)CC=C3C(C#N)=C(N)C2(C#N)C#N)c1 (configuration not stated) | - | - | - | - | - | -
Cc1[nH]n(-c2ccccc2)c(=O)c1C(C[N+](=O)[O-])c1ccc(Br)cc1 (configuration not stated) | - | - | - | - | - | 45
CCn1c(SC(=O)NC2CCCCC2)nnc1-c1cccs1 | - | - | - | 51 | - | -
CC(=O)Nc1ccc(NC(=O)c2nc(S(=O)(=O)Cc3cccc(C)c3)ncc2Cl)cc1 | - | - | - | 58 | - | 47
CCOC(=O)N1CCN(C(=O)C2CCN(C(=O)c3ccccc3C)CC2)CC1 | . | - | . | . | 49 | 109
CCOc1ccc(/C=C2\SC(=S)N(N3C(=O)C4CC4C3=O)C2=O)cc1 (configuration not stated) | - | - | - | - | 84.0 | -
C[C@@H]1CN([C@@H](C)CO)C(=O)CCCn2nncc2CO[C@@H]1CN(C)S(=O)(=O)c1ccc2ccccc2c1 | . | - | . | . | . | -
O=C(O)c1cccc2c1C(=O)c1cc([N+](=O)[O-])cc([N+](=O)[O-])c1-2 | . | - | . | . | . | -
CCOC(=O)/C(=C\c1ccccc1)C(=O)c1cc(C(C)=O)c(Nc2ccccc2)s1 | - | 48 | - | - | - | -
COc1cc(/C=C/C(=O)c2ccc([N+](=O)[O-])o2)ccc1O | - | - | - | 75 | - | -
SMILES | APJ ag | EBI2 block | APJ antag | CCR6 antag | B2AR ag | CXCR6 block
CC(=O)Nc1ccc(OCC(O)CN2CCN(S(=O)(=O)c3ccc(NC(C)=O)cc3)CC2)cc1 (configuration not stated) | - | - | - | - | - | -
CC(=O)n1cc(N(C(=O)CCl)c2ccc(Cl)cc2)c2ccccc21 | - | - | - | - | 45.8 | -
COCCNC(=O)C[C@@H]1C[C@H]2c3cc(NC(=O)Nc4ccc(F)cc4)ccc3O[C@H]2[C@H](CO)O1 | . | - | . | . | . | -
S=C(NNc1ccc2ccccc2c1)NC1CCCCC1 | - | 45 | - | 54 | - | -
Clc1ccccc1OCc1nnc(-c2ccccc2Br)o1 | - | - | - | - | - | -
COc1ccc2c(c1)C(=NNC(=O)c1ccccn1)c1cc(OC)ccc1-2 | - | - | - | - | 43 | -
N=C1/C(=C\c2ccc(-c3cccc(Cl)c3)o2)C(=O)N=C2SC=C(c3ccccc3)N12 | - | - | - | - | 57 | -
CCN(CC)CCC(=O)N1C/C(=C/c2ccccc2)C(=O)/C(=C\c2ccccc2)C1 | . | 52.2 | . | 65.5 | - | 62.4
C[C@@H](NC(=O)c1ncn(Cc2ccccc2)c1C(=O)N[C@H](C)c1ccccc1)c1ccccc1 | - | 47.6 | - | - | - | -
Cc1ccc(CNC(=S)Nc2cc(C(=O)O)ccc2C)cc1 | - | - | - | - | - | -
C/C(CC(=O)Nc1ccc(C)c(Cl)c1)=N\NC(=O)c1cccc(O)c1 | - | - | - | - | - | -
COc1ccc(C(C[N+](=O)[O-])c2c(-c3ccccc3)cc3ccccn23)cc1OC (configuration not stated) | - | - | - | - | - | -
Cn1c(C(=O)N2CCN(c3ccc(Cl)cc3)CC2)cc2c(=O)[nH]c3ccccc3c21 | - | 83 | - | - | - | -
CN1CCN(c2ccc(CNC(=O)c3ccc(-c4ccc(F)c(F)c4)c4ccoc34)cc2)CC1 | . | - | . | . | . | -
CC1(C)CC(=O)C(C(C2=C(O)CC(C)(C)CC2=O)c2cccs2)C(=O)C1 (configuration not stated) | - | - | - | - | 68 | -
Nc1ccn([C@@H]2O[C@H](CNCc3ccc(C#CCCO)cc3)[C@@H](O)[C@H]2O)c(=O)n1 | . | - | . | . | . | -
Cc1ccc(CNC(=O)Cc2ccc(-n3cccc3)cc2)cc1 | - | - | - | - | - | -
O=[N+]([O-])c1ccc(N2CCN(Cc3ccccc3)CC2)c2c1no[n+]2[O-] | . | - | . | . | . | -
Cc1cc(=O)oc2cc(OCc3ccc(C(=O)OCC(=O)Nc4ccc(N(C)C)cc4)cc3)ccc12 | - | - | - | - | 49 | -
O=C(NC(=S)Nc1cc(Cl)ccc1O)c1cccc(Br)c1 | - | - | - | 59 | - | -
O=C(Nc1ccc(F)cc1)C(c1cccc(F)c1)N1CCN(C(=O)c2ccco2)CC1 (configuration not stated) | . | - | . | . | . | .
CN(C)c1ccc(/C=C2/C[N+](C)(C)C/C(=C/c3ccc(N(C)C)cc3)C2=O)cc1 | . | - | . | 62.4 | - | 48.9
CCCCOc1cccc(C(=O)NC(=S)Nc2cccc(C(F)(F)F)c2)c1 | - | - | - | 51 | - | -
C[C@@H](C(=O)Nc1ccc2ccccc2c1)[C@@H]1C[C@@]1(C)[C@@H](NC(=O)c1ccccc1)c1ccccc1 | - | 54 | - | - | - | -
COc1cccc(C(=O)NC(=S)Nc2ccc([N+](=O)[O-])cc2C)c1 | - | - | - | - | - | -
Oc1ccc(N=Nc2nc(-c3ccccc3)c(-c3ccccc3)[nH]2)cc1 | - | - | 54 | 67 | - | 53
CSc1ncnc2c1ncn2CCCNCc1ccc(C)o1 | . | - | . | . | . | -
